ChEMBL document CHEMBL2384997, “2-(1H-Pyrazol-4-yl)acetic acids as CRTh2 antagonists” (Bioorg Med Chem Lett, 2013)
Values after ≈ are worked out from the molar mass of the structure shown. Values belong to the compound of their own block, whether it stands above or below them.

Legend:
[1] = target: T1, Prostaglandin D2 receptor 2 (Homo sapiens, UniProt Q9Y5Y4); assay: Antagonist activity at CRTh2 receptor (unknown origin) overexpressed in CHOK1 cell membranes assessed as inhibition of [35S]-GTPgammaS binding preincubated for 1 hr followed by 50 nM PGD2 and 0.1 nM [35S]-GTPgammaS addition measured after 2 hrs by liquid scintillation counting analysis; type: functional, CHO-K1
T1 sequence (Q9Y5Y4 whole entry): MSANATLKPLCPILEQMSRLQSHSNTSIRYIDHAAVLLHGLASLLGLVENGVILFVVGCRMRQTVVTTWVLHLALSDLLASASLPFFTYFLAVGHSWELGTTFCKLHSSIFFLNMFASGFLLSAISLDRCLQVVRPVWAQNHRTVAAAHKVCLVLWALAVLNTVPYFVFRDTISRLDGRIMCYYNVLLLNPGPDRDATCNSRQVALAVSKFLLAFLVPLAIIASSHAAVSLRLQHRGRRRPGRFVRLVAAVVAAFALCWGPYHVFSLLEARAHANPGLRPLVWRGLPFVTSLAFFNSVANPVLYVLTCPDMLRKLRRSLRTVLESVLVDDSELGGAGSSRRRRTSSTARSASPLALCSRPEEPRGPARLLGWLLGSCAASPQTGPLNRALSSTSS

[2] = target: T2, Thromboxane A2 receptor (Homo sapiens) (UniProt P21731); assay: Inhibition of thromboxane A2 receptor (unknown origin) at 10 uM relative to control
T2 sequence (whole entry): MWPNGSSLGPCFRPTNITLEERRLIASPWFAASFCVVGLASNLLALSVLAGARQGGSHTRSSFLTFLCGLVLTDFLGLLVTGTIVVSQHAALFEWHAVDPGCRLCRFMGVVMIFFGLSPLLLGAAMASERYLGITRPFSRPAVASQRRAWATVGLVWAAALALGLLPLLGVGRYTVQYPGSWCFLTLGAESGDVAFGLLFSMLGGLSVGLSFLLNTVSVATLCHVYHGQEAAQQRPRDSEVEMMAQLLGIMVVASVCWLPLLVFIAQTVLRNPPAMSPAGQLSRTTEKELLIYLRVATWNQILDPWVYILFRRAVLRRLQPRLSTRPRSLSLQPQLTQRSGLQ

[3] = target: T3, Prostaglandin D2 receptor (Homo sapiens) (UniProt Q13258); assay: Inhibition of DP1 receptor (unknown origin) at 10 uM relative to control
T3 sequence (whole entry): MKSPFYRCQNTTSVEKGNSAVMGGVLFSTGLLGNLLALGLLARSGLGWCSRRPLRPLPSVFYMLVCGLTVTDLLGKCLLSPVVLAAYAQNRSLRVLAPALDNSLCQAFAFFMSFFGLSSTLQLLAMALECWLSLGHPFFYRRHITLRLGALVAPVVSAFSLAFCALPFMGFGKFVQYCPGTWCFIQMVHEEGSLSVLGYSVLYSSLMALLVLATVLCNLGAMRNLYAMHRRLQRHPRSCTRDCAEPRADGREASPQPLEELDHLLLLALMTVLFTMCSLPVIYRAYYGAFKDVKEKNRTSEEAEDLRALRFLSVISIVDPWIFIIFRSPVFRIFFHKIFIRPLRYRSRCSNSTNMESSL

[4] = target: T4, Prostaglandin D2 receptor 2 (Homo sapiens) (UniProt Q9Y5Y4); details: CHO-K1
T4 sequence (whole entry): T1 sequence (Q9Y5Y4 whole entry)

[5] = Volume of distribution at steady state in rat at 0.5 mg/kg, iv; type: ADME, organism-based; parameters: dose 0.5 mg/kg, route intravenous; details: in vivo, read-out: Vdss
[6] = Oral bioavailability in rat at 1 mg/kg; type: ADME, organism-based; details: in vivo
[7] = Half life in rat at 0.5 mg/kg, iv; type: ADME, organism-based; parameters: dose 0.5 mg/kg, route intravenous; details: in vivo
[8] = Clearance in rat at 0.5 mg/kg, iv; type: ADME, organism-based; parameters: dose 0.5 mg/kg, route intravenous; details: in vivo
[9] = Lipophilicity , log D of the compound at pH 7.4 by shake-flask method; type: physicochemical; details: buffer
In short: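 logD at pH 7.4 by shake-flask.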

[10] = AUC ( 0 to 24 hrs) in rat at 0.5 mg/kg, iv; type: ADME, organism-based; parameters: time < 24 hr, dose 0.5 mg/kg, route intravenous; details: plasma
[11] = Solubility of the compound at pH 1; type: physicochemical; details: buffer
[12] = Solubility of the compound at pH 7.4; type: physicochemical; details: buffer
[13] = Dissociation constant, pKa of the compound by potentiometric method; type: physicochemical
In short: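 pKa determined potentiometrically.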

[14] = Apparent permeability from apical to basolateral side in human Caco2 cells; type: ADME, cell-based; details: Caco-2
[15] = Apparent permeability from basolateral to apical side in human Caco2 cells; type: ADME, cell-based; details: Caco-2
[16] = target: T4, Prostaglandin D2 receptor 2 (Homo sapiens); assay: Ratio of IC50 for CRTh2 receptor in human whole blood assessed as inhibition of PGD2-induced eosinophil shape change to IC50 for CRTh2 receptor (unknown origin) overexpressed in CHOK1 cells assessed as inhibition of [35S]-GTPgammaS binding; type: functional, cell-based; details: CHO-K1
[17] = target: T1, Prostaglandin D2 receptor 2; assay: Antagonist activity at CRTh2 receptor overexpressed in CHOK1 cell membranes assessed as inhibition of [35S]-GTPgammaS binding in presence of 1% human serum albumin
[18] = Oral bioavailability in rat at 10 mg/kg; type: ADME, organism-based; details: in vivo
[19] = Volume of distribution at steady state in rat at 1 mg/kg, iv; type: ADME, organism-based; parameters: dose 1 mg/kg, route intravenous; details: in vivo, read-out: Vdss
[20] = Clearance in rat at 1 mg/kg, iv; type: ADME, organism-based; parameters: dose 1 mg/kg, route intravenous; details: in vivo
[21] = Terminal half life in rat at 1 mg/kg, iv; type: ADME, organism-based; parameters: dose 1 mg/kg, route intravenous; details: in vivo, read-out: beta t1/2 (converted)
[22] = AUC ( 0 to 24 hrs) in rat at 1 mg/kg, iv; type: ADME, organism-based; parameters: time < 24 hr, dose 1 mg/kg, route intravenous; details: plasma
[23] = Plasma protein binding in human by rapid equilibrium dialysis method; type: ADME, cell-free; details: read-out: PPB
In short: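 Protein binding by equilibrium dialysis; human plasma diluted to 10%.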

[24] = Plasma protein binding in rat by rapid equilibrium dialysis method; type: ADME, cell-free; details: read-out: PPB (converted)

IC50 ([1]; read-out: IC50): 1600 nM
SMILES: COc1c(CC(=O)O)c(C)nn1-c1cccc(NC(=O)[C@H]2C[C@@H]2c2ccccc2)c1

IC50 ([1]; read-out: IC50): 16 nM
SMILES: Cc1c(Cc2ccccc2S(=O)(=O)c2ccccc2)c2cc(F)ccc2n1CC(=O)O

IC50 ([1]; read-out: IC50): 1600 nM
SMILES: Cc1c(CC(=O)O)c(-c2ccccc2)nn1S(=O)(=O)c1ccc(Cl)c(Cl)c1

IC50 ([1]; read-out: IC50): 490 nM
SMILES: Cc1c(CC(=O)O)c(-c2ccccc2)nn1Cc1ccccc1CS(=O)(=O)c1ccccc1

IC50 ([1]; read-out: IC50): 5000 nM
SMILES: Cc1c(CC(=O)O)c(-c2ccccc2)nn1C(c1ccc(F)cc1)c1ccc(S(C)(=O)=O)cc1 (stereo not drawn)

IC50 ([1]; read-out: IC50): > 5000 nM
SMILES: Cc1nn(Cc2ccc3ccccc3n2)c(C)c1CC(=O)O

IC50 ([1]; read-out: IC50): 5000 nM
SMILES: Cc1c(CC(=O)O)c(-c2ccccc2)nn1-c1ccnc2ccccc12

inhibition [2]: < 40%
inhibition [3]: < 40%
IC50 ([1]; read-out: IC50): 81 nM
T1/2 [4]: 2 min
SMILES: Cc1nn(Cc2ccccc2S(=O)(=O)c2ccccc2)c(C)c1CC(=O)O

Vd [5]: 0.14 L/kg
bioavailability [6]: 12%
half-life [7]: 78 min
clearance [8]: 2.5 mL/min/kg
logD [9]: 0.9
AUC(0-t) at 24 h [10]: 3360 ng·h/mL
solubility [11]: 500 µg/mL (≈ 1280 µM)
solubility [12]: 800 µg/mL (≈ 2050 µM)
pKa [13]: 4.2
Papp A→B [14]: 3 ×10⁻⁶ cm/s
Papp B→A [15]: 6 ×10⁻⁶ cm/s
Ratio IC50 [16]: 10
IC50 ([1]; read-out: IC50): 230 nM
SMILES: Cc1nn(-c2cccc(NC(=O)[C@H]3C[C@@H]3c3ccccc3)c2)c(C)c1CC(=O)O

IC50 ([1]; read-out: IC50): 5000 nM
SMILES: Cc1nn(Cc2ccc(S(C)(=O)=O)cc2)c(C)c1CC(=O)O

IC50 ([1]; read-out: IC50): 1100 nM
SMILES: Cc1c(CC(=O)O)c(-c2ccccc2)nn1C(c1ccc(F)cc1)c1ccc(F)cc1

IC50 ([1]; read-out: IC50): 4 nM
IC50 [17]: 66 nM
SMILES: Cc1c(CC(=O)O)c(-c2ccncc2)nn1Cc1ccccc1S(=O)(=O)c1ccccc1

inhibition [2]: < 40%
inhibition [3]: < 40%
IC50 ([1]; read-out: IC50): 89 nM
SMILES: Cc1c(CC(=O)O)c(-c2ccccc2)nn1Cc1ccccc1S(=O)(=O)N1CCOCC1

inhibition [2]: < 40%
inhibition [3]: < 40%
IC50 ([1]; read-out: IC50): 100 nM
SMILES: Cc1c(CC(=O)O)c(-c2ccccc2)nn1Cc1ccccc1Cc1ccccc1

IC50 ([1]; read-out: IC50): 290 nM
SMILES: O=C(O)Cc1cn(C(c2ccc(F)cc2)c2ccc(F)cc2)nc1-c1ccncc1

inhibition [2]: < 40%
inhibition [3]: < 40%
IC50 ([1]; read-out: IC50): 46 nM
T1/2 [4]: 30 min
SMILES: Cc1c(CC(=O)O)c(-c2ccncc2)nn1C(c1ccc(F)cc1)c1ccc(F)cc1

inhibition [2]: < 40%
inhibition [3]: < 40%
IC50 ([1]; read-out: IC50): 2000 nM
SMILES: Cc1c(CC(=O)O)c(-c2ccccc2)nn1Cc1ccccc1Oc1ccccc1

IC50 ([1]; read-out: IC50): 310 nM
SMILES: Cc1c(CC(=O)O)c(-c2ccnc(F)c2)nn1C(c1ccc(F)cc1)c1ccc(F)cc1

IC50 ([1]; read-out: IC50): 1900 nM
SMILES: Cc1c(CC(=O)O)c(-c2ccncc2)nn1Cc1ccc(F)cc1

inhibition [2]: < 40%
inhibition [3]: < 40%
SMILES: Cc1c(CC(=O)O)c(=O)[nH]n1Cc1ccccc1S(=O)(=O)c1ccccc1

IC50 ([1]; read-out: IC50): 5000 nM
SMILES: Cc1c(CC(=O)O)c(-c2ccccc2)nn1Cc1ccc(F)cc1S(=O)(=O)N1CCNCC1

IC50 ([1]; read-out: IC50): 36 nM
SMILES: COc1ccc(S(=O)(=O)c2ccc(F)cc2)c(Cn2nc(-c3ccccc3)c(CC(=O)O)c2C)c1

IC50 ([1]; read-out: IC50): 850 nM
SMILES: Cc1c(CC(=O)O)c(-c2ccccc2)nn1Cc1ccccc1S(=O)(=O)N(C)C

IC50 ([1]; cho-k1): Not Active
SMILES: Cc1c(CC(=O)O)c(-c2ccccc2)nn1Cc1ccc(S(C)(=O)=O)cc1

inhibition [2]: < 40%
inhibition [3]: < 40%
bioavailability [18]: 73%
Vd [19]: 1.6 L/kg
clearance [20]: 8.5 mL/min/kg
half-life [21]: 288 min
AUC(0-t) at 24 h [22]: 1960 ng·h/mL
fraction unbound [23]: < 0.001
fraction unbound [24]: 0.012
logD [9]: 0.7
solubility [11]: 3 µg/mL (≈ 6.72 µM)
solubility [12]: 950 µg/mL (≈ 2130 µM)
pKa [13]: 4.2
Papp A→B [14]: 13 ×10⁻⁶ cm/s
Papp B→A [15]: 17 ×10⁻⁶ cm/s
IC50 ([1]; read-out: IC50): 7 nM
T1/2 [4]: 12 min
SMILES: Cc1c(CC(=O)O)c(-c2ccccc2)nn1Cc1ccccc1S(=O)(=O)c1ccccc1

IC50 ([1]; read-out: IC50): 870 nM
SMILES: Cc1c(CC(=O)O)c(-c2ccccc2)nn1Cc1ccc2ccccc2n1

IC50 ([1]; read-out: IC50): 2900 nM
SMILES: Cc1c(CC(=O)O)c(-c2ccccc2)nn1C(C)c1ccccc1S(=O)(=O)c1ccccc1 (stereo not drawn)

IC50 ([1]; read-out: IC50): 1400 nM
SMILES: Cc1c(CC(=O)O)c(-c2ccccc2)nn1Cc1ccccc1C(=O)c1ccccc1

IC50 ([1]; read-out: IC50): 5000 nM
SMILES: Cc1c(CC(=O)O)c(-c2ccccc2)nn1Cc1ccccc1-c1ccccc1

IC50 ([1]; cho-k1): Not Active
SMILES: Cc1c(CC(=O)O)c(-c2ccccc2)nn1CC1CCCN1S(=O)(=O)c1ccccc1 (stereo not drawn)

IC50 ([1]; cho-k1): Not Active
SMILES: Cc1c(CC(=O)O)c(-c2ccc(O)nc2)nn1C(c1ccc(F)cc1)c1ccc(F)cc1
